Screens as filed in PubChem.
In the library only some 4.2% were active in any assay of this set; here they are far more common.
TAAR1 agonist = human TAAR1 agonism; Q96RJ0; CHO RD-HGA16 TAAR1, Fluo-8 calcium fluorescence; vehicle wells 0%, saturating PEA agonist 100%; activation, % at 3 µM; hit rate 0.99% among 360,000; AID 624467;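 active = activation above the mean activation of all test compounds in the run plus 3 SD, cut at about 38% in these data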
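Test system: RD-HGA16 (CHO) cells co-expressing Gα16 and hTAAR1 / Benchmarks: DMSO vehicle as 0%, PEA at EC100 as 100% / Repeats: no replicates (n 1) / Measure: % activation from peak over basal fluorescence ratio, DMSO-to-PEA scaled / Timing: 17-24 h plating, Fluo-8 75 min 37 °C, 30 min RT / Technique: kinetic Fluo-8 calcium fluorescence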
CHO parental Ca = counter-screen: ATP calcium response change in parental CHO cells | parental CHO-K1, ATP-induced calcium, Fluo-8 fluorescence | inhibition, % at 5.6 µM | hit rate 0.63% among 330,000;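 active = inhibition above that plate's mean sample inhibition plus 3 SD, cut at about 26% in these data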;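 also: 0% = ATP-challenged DMSO wells and 100% = DMSO wells without ATP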
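Assay system – parental CHO cells · Reagent – ATP stimulus · Detection – intracellular calcium via Fluo-8 no-wash fluorescent dye · Evaluation – percent inhibition of ATP-evoked calcium rise, normalized to controls · Controls – ATP wells versus no-ATP DMSO wells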
OX1R antag-1 = blocks the human orexin 1 receptor | O43613 | OX1R-expressing cells, FRET antagonist read-out | inhibition, % at 6.6 µM | hit rate 1.8% among 330,000; in the data active = inhibition mostly above about 38%, no sharp cut-off; inactive = mostly below about 40%;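 also: 0% = agonist challenge alone and 100% = reference antagonist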
Target sequence (O43613 whole entry, looked up): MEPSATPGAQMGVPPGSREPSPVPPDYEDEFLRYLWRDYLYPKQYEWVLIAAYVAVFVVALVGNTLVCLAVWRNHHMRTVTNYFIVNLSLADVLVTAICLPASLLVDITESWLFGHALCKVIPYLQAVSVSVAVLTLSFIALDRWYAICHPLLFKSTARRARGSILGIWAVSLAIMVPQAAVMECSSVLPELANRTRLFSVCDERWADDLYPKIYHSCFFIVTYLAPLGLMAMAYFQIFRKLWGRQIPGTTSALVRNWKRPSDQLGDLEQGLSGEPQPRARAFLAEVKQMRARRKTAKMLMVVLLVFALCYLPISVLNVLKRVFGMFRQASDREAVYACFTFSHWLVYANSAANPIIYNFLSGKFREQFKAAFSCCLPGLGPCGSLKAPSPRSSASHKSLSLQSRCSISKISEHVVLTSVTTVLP
TAAR1 antag = antagonists of human TAAR1; hit rate 1.5% among 360,000; inhibition, % at 3 µM; CHO RD-HGA16 TAAR1, Fluo-8 calcium fluorescence, antagonist; AID 624466; Q96RJ0;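 active = inhibition above a per-plate cutoff, the mean inhibition of test compounds on that plate plus 3 SD, cut at about 49% in these data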;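 also: 0% = DMSO plus EC80 beta-PEA response and 100% = DMSO alone without agonist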
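System: CHO RD-HGA16 cells bearing hTAAR1. Reagent: EC80 β-phenethylamine stimulus. Schedule: seeding 17-24 h prior, 75-min 37 °C, 30-min RT dye loading. Signal: Fluo-8 intracellular calcium dye fluorescence, real-time kinetic reads. Read-out: % inhibition from peak post-agonist over basal fluorescence ratio. Benchmarks: vehicle wells and EC80 agonist wells. Replicates: n of 1.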
OX1R antag-2 = blocks the human orexin 1 receptor; CHO/OX1R cells, Fluo-8 calcium fluorescence, orexin A; O43613; AID 434989; hit rate 0.43% among 330,000; inhibition, % at 5 µM;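 active = inhibition above its plate's threshold, mean inhibition of all tested compounds on the plate plus 3 SD, cut at about 37% in these data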;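 also: 0% = orexin A challenge wells and 100% = SB-334867-A antagonist wells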
GalR3 antagonist = antagonists of human GalR3 | O60755 | HEK293 GalR3-CNG cAMP membrane potential fluorescence; galR3 body fused to GalR1 C-terminus | inhibition, % at 3 µM | hit rate 0.44% among 360,000 | AID 651719;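 active = inhibition above the screen-wide average plus 3 SD, cut at about 13% in these data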;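 also: forskolin and galanin both at EC90 stimulate the cells; cAMP rise reported by CNG channel membrane potential dye signal; 0% = forskolin plus galanin with DMSO and 100% = forskolin alone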
Starred values were filed as active, the others as inactive; nt = no result shown.

SMILES	TAAR1 agonist	CHO parental Ca	OX1R antag-1	TAAR1 antag	OX1R antag-2	GalR3 antagonist
O=C(Nc1ccc2ncccc2c1)Nc1ccc2ncccc2c1	20	-14	76*	2	-4	-6
O=C(N/N=C/c1ccc(Cl)cc1)c1ccc2nc[nH]c2c1	18	nt	nt	53*	nt	-6
CCC1Sc2ccc(S(=O)(=O)CCC(=O)Nc3ccc(C(=O)OC)cc3)cc2NC1=O (stereo unspecified)	2	100*	-4	22	-22	-6
COC(=O)c1cn(NC(=O)Cc2ccc(Cl)cc2)c(=O)c2ccccc12	11	-13	22	14	-26	-6
Cc1ccc(NC(=O)c2ccc3c(c2)C(=O)N(CC2CCCO2)C3=O)cc1C (stereo unspecified)	7	-19	31	24	-23	-8
N/C(=N/OS(=O)(=O)c1ccc([N+](=O)[O-])cc1)c1ccncc1	3	-8	28	-19	-10	-3
O=C(NCCNc1ccc([N+](=O)[O-])cc1C(F)(F)F)c1ccccc1F	3	42*	42	16	27	0
CCOC(=O)c1sc(N)c(C#N)c1CSc1nc2ccc(OCC)cc2[nH]1	-2	-18	47*	-24	-21	8
O=C(Nc1ccccc1)Nc1nnc(Cc2ccc(F)cc2)s1	12	-2	8	-23	-20	-2
Clc1ccc(-c2nnc(CSc3nnc(-c4cccs4)n3Cc3ccccc3)o2)cc1	1	23	47*	17	4	3
COC(=O)c1ccccc1NC(=O)CCNC(=O)Cn1cnc2ccccc2c1=O	3	-3	-1	-12	-31	-3
CC[C@H](C)C(C(=O)N1CCN(C(=O)OC(C)(C)C)CC1)n1cc(C(CC(C)C)NC(=O)OC(C)(C)C)nn1 (stereo partly specified)	7	-22	22	14	-28	-4
Cc1ccccc1N1CCN(CC(=O)Nc2nccs2)CC1	0	10	12	-2	-14	-11
O=C(N/N=C/c1cc(Cl)ccc1O)c1ccncc1	4	-9	26	-2	-6	-9
CCCCCCSc1cccc(-c2nc3ccc(Cl)cn3c2NCc2ccccc2)c1	6	-27	34	-5	-49	-1
CCC(=O)N1CCN(c2nc(-c3ccc(Cl)cc3)cs2)CC1	1	-22	40	12	-31	-3
O=C(NCc1ccccc1)N1CCC(CO)(Cc2cccc(F)c2)CC1	3	2	13	-16	-13	-5
Cc1ccccc1N1C(=O)c2cccc3cccc(c23)C1=O	0	-16	20	-12	-13	-8
CCOC(=O)C1=C(C)Nc2nc(SCC)[nH]c(=O)c2C1c1ccncc1 (stereo unspecified)	15	-13	22	1	-29	-6
O=C(CSCC(=O)NN=Cc1ccccc1O)NN=Cc1ccccc1O	30	nt	nt	2	nt	-3
Cc1cccc(-n2cnc3c(c2=O)c2nc4ccccc4nc2n3Cc2ccco2)c1	7	-23	69*	3	-7	2
O=C(CCCN1C(=O)/C(=C/c2ccc3c(c2)OCO3)SC1=S)Nc1cccc(C(=O)O)c1	3	-17	54*	-14	7	-2
O=C(c1ccco1)N1CCN(CCOc2ccc(F)cc2)CC1	nt	-20	-14	nt	-12	nt
CC(=O)CN1C(=O)NC2(CCCc3ccccc32)C1=O (stereo unspecified)	4	-4	6	-10	6	-5
Cc1ccnc(Sc2ncccc2[N+](=O)[O-])n1	1	9	60*	-17	-8	-2
SMILES	TAAR1 agonist	CHO parental Ca	OX1R antag-1	TAAR1 antag	OX1R antag-2	GalR3 antagonist
O=C(/C=C/c1cccc([N+](=O)[O-])c1)Nc1cc(C(=O)O)cc(C(=O)O)c1	4	14	62*	-8	-4	7
Cc1cccn2c(=O)c3cc(C(=O)NCCc4ccccc4)c(=N)n(CCCn4ccnc4)c3nc12	11	-16	59*	-23	-35	-1
CN1c2ccsc2/C(=N/Nc2ccc(F)cc2)CS1(=O)=O	44*	-1	15	29	-18	-5
COc1ccc(NC(=O)Cn2nnc(-c3ccccc3NS(=O)(=O)c3ccc(OC)cc3)n2)cc1	0	39*	32	4	30	-3
O=C(COC(=O)c1ccc2c(c1[N+](=O)[O-])C(=O)c1ccccc1C2=O)NC1CC1	3	21	74*	13	9	1
COc1ccnc(Oc2ccccc2)c1C(=O)N/C=N/OCc1ccc(F)cc1Cl	24	-7	33	61*	-11	-8
Cc1cccc(C)c1NC(=O)CN(c1ccccn1)S(=O)(=O)c1ccc(F)cc1	15	-7	-1	-2	-11	1
COc1ccc2[nH]c(=O)c(CN(CCO)S(=O)(=O)c3c(C)ccc4nsnc34)cc2c1	11	-15	42	15	-15	1
CC(C)CC1C(=O)N(Cc2cn(CCC3OCCO3)nn2)CCS(=O)(=O)N1Cc1ccc(-c2cccc(N(C)C)c2)cc1 (stereo unspecified)	19	nt	nt	52*	nt	4
COc1ccc(NS(=O)(=O)c2cccs2)cc1S(=O)(=O)N1CCOCC1	-1	3	19	5	-4	-7
c1ccc(-c2nc(NC3CCCC3)c3ccccc3n2)cc1	6	-21	49*	11	-44	-2
Cc1ccc(C(=O)NCc2ccco2)o1	0	-11	12	-21	-5	-1
COC(=O)c1ccc(C23CC4(C2)[C@H](CN(Cc2ccc(-c5ccccc5)cc2)[C@@H]4c2ccccc2)C3c2ccc(Cl)nc2)cc1 (stereo partly specified)	1	-8	33	-2	-14	-1
O=[N+]([O-])c1ccc(S(=O)(=O)CC(CN2CCOCC2)N2CCOCC2)cc1 (stereo unspecified)	4	-12	49*	14	0	-6
CC(Oc1cccc(Cl)c1)C(=O)Nc1ccc(S(=O)(=O)N(C)C2CCN(C)CC2)cc1 (stereo unspecified)	42*	-2	1	11	10	-5
O=C(O)c1cnc(-c2ccccc2)nc1-c1ccccc1	1	-9	62*	13	3	-5
CCOc1ccccc1NC(=O)C(OC(=O)c1ccccc1)c1ccccc1 (stereo unspecified)	7	53*	18	11	0	-4
CCN(CC(=O)Nc1ccc(NC(C)=O)cc1)C(=O)c1ccc2ccccc2c1	5	-12	15	-30	-30	1
CSCCC(NC(=O)COc1ccccc1)C(=O)N(C)Cc1ccc(F)cc1 (stereo unspecified)	4	-36	7	13	-8	-3
N#Cc1cc2cc3c(cc2nc1Cl)OCCO3	1	nt	nt	-25	nt	0
